# HCV core dimer: blocks dimerization of HCV core protein | TR-FRET GST/Flag-core106 dimerization, 1536-well | inhibition, % at 5 µM | actives 0.33% (n = 300,000);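 active means inhibition above the mean of all tested compounds plus 3 SD, set per screening campaign, cut at about 45% in these data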
#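 Assay system: Tagged HCV core106 pair (GST and Flag) | Buffer or medium: KF-containing HEPES buffer, pH 7.45, DTT, CHAPS, BSA | Also added: Eu donor and XL665 acceptor anti-tag antibodies | Dosing: One concentration, 5 µM, in 0.5% DMSO | Timing: 4 h at 22.5 °C | Technique: TR-FRET 671 and 617 nm emission | Repeats: Singlicate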
# EBV gp42 block: inhibitors of Epstein-Barr virus glycoprotein 42; actives 0.42% (n = 220,000); inhibition, % (tested at 21.74 µM); Fluorescence polarization binding assay, mP read-out; Q1HVG2; in the data active means inhibition above about 50%
# ZTA DNA inh: blocks Epstein-Barr virus ZTA, an EBNA-1 counter-screen; actives 0.15% (n = 320,000); ZTA-DNA binding, fluorescence polarization; inhibition, % at 11 µM; in the data active means inhibition above about 33%
# Target sequence (P03206 whole entry, looked up): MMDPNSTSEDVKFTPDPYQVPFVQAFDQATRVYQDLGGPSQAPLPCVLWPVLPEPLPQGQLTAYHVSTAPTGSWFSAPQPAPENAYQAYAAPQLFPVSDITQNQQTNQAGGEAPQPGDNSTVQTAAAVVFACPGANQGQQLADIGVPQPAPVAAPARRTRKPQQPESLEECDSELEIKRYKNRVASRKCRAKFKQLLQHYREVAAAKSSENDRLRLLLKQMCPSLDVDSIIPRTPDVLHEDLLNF
# MEX-5 binding: C. elegans MEX-5 TCR-2 RNA binding activity; Q9XUB2; AID 1832; MEX-5/FITC-TCR2 RNA binding, fluorescence polarization; stronger effect = lower value; actives 0.38% (n = 300,000); activity score (negative = inhibition of binding), % at 10 µM;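 active means inhibition past about -25% in most replicates, and total fluorescence under double the plate's negative control median, limit read from the data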;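 further: 0% = DMSO and -100% = 5 µM competing unlabeled TCR2 RNA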
# EBNA-1 inh: blocks EBNA-1 binding to DNA | EBNA-1 DNA binding, fluorescence polarization | inhibition, % at 14.8 µM | actives 0.34% (n = 300,000) | AID 1950; in the data active means inhibition above about 28%
# HCV NS3 hel inh: blocks Hepatitis C virus NS3 helicase unwinding | inhibition, % at 10.9 µM | actives 0.56% (n = 290,000) | NS3 helicase DNA unwinding, Cy5 molecular beacon fluorescence | AID 1800;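 active means inhibition above the mean of all tested compounds plus 3 SD, set per campaign, cut at about 35% in these data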;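 further: 0% = DMSO wells and 100% = thioflavine S control wells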
#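 System: HCV NS3 helicase fragment; control set: DMSO and thioflavine S; technique: Cy5 fluorescence at 0 and 60 min, beacon hairpin quenching; reagent: beacon DNA duplex substrate plus ATP; replicates: singlicate; schedule: 1 h reaction at 25 °C, ATP-initiated; medium: MOPS buffer pH 6.5 with MgCl2, DTT, Tween20, BSA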
# NS3 helicase cf: HCV NS3 helicase inhibition, confirmation assay; shares compounds with HCV NS3 hel inh; NS3 helicase DNA unwinding, Cy5 molecular beacon fluorescence; inhibition, % at 10.9 µM; actives 31% (n = 1,600);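 active means inhibition above the mean of all tested compounds plus 3 SD, cutoff set per campaign, cut at about 36% in these data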
# FID counter trip: intercalator displacement, NS3 helicase counter-screen; shares compounds with HCV NS3 hel inh; DNA fluorescent intercalator displacement, fluorescence; inhibition, % at 7.9 µM; actives 4% (n = 1,600); AID 1945; in the data active means inhibition above about 37%;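 further: 0% = vehicle and 100% = reference compound; higher means more displacement of ethidium bromide from the DNA hairpin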
# The depositor's hits bear a star; ? = inconclusive; / = no result given; + = active, no number. Compounds with a hit are over-represented: about 1.7% of the library has one in this group of screens.
SMILES,HCV core dimer,EBV gp42 block,ZTA DNA inh,MEX-5 binding,EBNA-1 inh,HCV NS3 hel inh,NS3 helicase cf,FID counter trip
Cc1nn(-c2ccccc2)c2nc(-c3ccco3)cc(C(=O)O)c12,14,-16,10,-9,17,42*,67*,-9
Cc1ccc(S(=O)(=O)NCCCCCC(=O)NCCc2ccccc2)cc1,-5,/,-25,0,-15,43*,-11,-28
CN1CCN(c2ccc(-c3cccc(NC(=O)COc4ccc(Cl)cc4)c3)nn2)CC1,0,/,12,1,2,/,/,/
CCOC(=O)C(C)Sc1nc(=O)n2ccccc2n1 (stereo unspecified),-2,0,2,0,2,-10,/,/
Nc1nnc(SCC(=O)NC2CCCC2)s1,1,/,4,2,-3,6,/,/
COc1ccc(/C=C2\SC(=S)N(CCC(=O)Nc3cccc(C(=O)O)c3)C2=O)cc1,-1,/,21,0,1,39*,52*,7
CC1CCc2c(sc3nc(SCC(=O)O)n(-c4ccccc4)c(=O)c23)C1 (stereo unspecified),4,-9,2,2,-5,37*,15,-16
CC1=CC(C)(C)Nc2ccc(OC(=O)CN3C(=O)c4cccc5cccc(c45)C3=O)cc21,7,-10,-6,-1,-11,39*,-14,1
CN(C(=O)CSc1nnc(N)s1)C1CCCCC1,-20,/,1,1,-11,37*,-7,8
COc1cc(/C=C2\SC(=S)N(C(C(=O)O)c3ccccc3)C2=O)ccc1O (stereo unspecified),-3,-66,2,?,7,43*,75*,-1
Nc1c(C(=O)O)sc2nc(-c3ccccc3)c3c(c12)CCCC3,33,4,10,1,4,16,/,/
CCOC(=O)CC(=O)CSc1nc(-c2ccc3c(c2)OCO3)cc(C(F)(F)F)c1C#N,-24,-33,4,-4,-2,37*,-2,1
Cc1ccc(-c2cc3c(N=O)c4ccccc4c-3n[nH]2)cc1,5,-7,5,1,16,8,/,/
Cc1cccc(NC(=O)CN2C(=O)N/C(=C\c3cccn3-c3cccc(C(=O)O)c3)C2=O)c1,-1,-26,8,1,-8,37*,36,-32
CN(C)c1ccc(N/C=C/C(=O)C(C)(C)C)cc1,-22,-11,+,0,+,48*,19,26
CCc1ccccc1NC(=O)CN(c1ccc(OC)cc1OC)S(=O)(=O)c1ccccc1,14,/,-8,0,15,-15,/,/
COc1cc(OC)cc(C(=O)OC/C(O)=C(\C#N)c2nc3ccccc3[nH]2)c1,3,-15,2,0,3,-4,/,/
CC(/C=C1\SC(=S)N(NC(=O)c2ccncc2)C1=O)=C\c1ccccc1,2,3,11,-2,1,78*,34,2
Nc1nc(-c2ccco2)cs1,-6,1,-6,0,-1,37*,-14,-1
CCSC1=N/C(=C\c2ccc(C(=O)O)cc2)C(=O)S1,-2,-5,23,-6,10,2,/,/
Nc1ccc2oc3ccccc3c2c1,-7,2,-12,0,1,-14,/,/
CCN(Cc1nc2ccccc2c(=O)[nH]1)C(=O)c1cccc(S(=O)(=O)N2CCc3ccccc32)c1,/,/,2,/,/,/,/,/
CCOC(=O)C1=C(O)/C(=C/c2ccc(OCC(=O)O)c(OC)c2)SC1=Nc1ccc(OC)cc1,2,-11,-9,0,-1,36*,42*,-16
Cc1cc2oc(=O)cc(CN3CCCCC3C)c2cc1Cl (stereo unspecified),14,/,-10,-3,9,-3,/,/

# Bioassay records deposited in PubChem BioAssay by several laboratories.
